{"data": "Results of several laboratories", "BRAF": "Serine/threonine-protein kinase B-raf (BRAF, Homo sapiens, UniProt P15056)", "BRAF V600E": "Serine/threonine-protein kinase B-raf (BRAF, Homo sapiens, UniProt P15056, V600E)"}
{"Compound": "C1=C/COCc2cc(ccc2OCCN2CCCC2)Nc2nccc(n2)-c2cccc(c2)COC/1", "target": "BRAF", "test": "binding", "conditions": "0.1 µM", "endpoint": "remaining binding", "result": "94%"}
{"Compound": "COc1ccc2oc(-c3ccc4nc(N)oc4c3)c/c(=N\\c3ccccc3NC(=O)CCN)c2c1", "target": "BRAF V600E", "test": "cell-free assay", "conditions": "1 µM", "endpoint": "remaining signal", "result": "100%"}
{"Compound": "CN1CCN(C(=O)c2ccc(NC(=O)Nc3ccc(N(C)c4ccnc(Nc5ccc(CS(C)(=O)=O)cc5)n4)cc3)cc2)CC1", "target": "BRAF V600E", "test": "binding", "conditions": "1 µM", "endpoint": "remaining binding", "result": "85%"}
{"Compound": "Cc1cc2c(C(N)=O)c(N)n(-c3c(C)ccc(O)c3C)c2nc1C", "target": "BRAF", "test": "enzyme activity, inhibitor, ADP detection", "conditions": "3.333 µM", "endpoint": "inhibition", "result": "101%"}
{"Compound": "C[C@H]1CC[C@H](n2c3cnccc3c3cnc(Nc4ccc5c(n4)CCN(C(=O)CO)C5)nc32)CC1", "target": "BRAF V600E", "test": "cell-free assay", "conditions": "1 µM", "endpoint": "remaining signal", "result": "82%"}
{"Compound": "N#Cc1ccc(NC(=O)Nc2ccccc2)cc1", "target": "BRAF V600E", "test": "cell-free assay, competition with immobilised ligand", "conditions": "25 µM", "endpoint": "remaining binding", "result": "100%"}
{"Compound": "C=CC(=O)N1CCC([C@@H]2CCNc3c(C(N)=O)c(-c4ccc(Oc5ccccc5)cc4)nn32)CC1", "target": "BRAF V600E", "test": "enzyme activity, inhibitor", "conditions": "1 µM", "endpoint": "inhibition", "result": "0%"}
{"Compound": "Cc1ccc(NC(=O)c2ccnc(C(F)(F)F)c2)cc1-c1cc(OCCO)nc(N2CCOCC2)c1", "target": "BRAF", "test": "binding, competition with immobilised ligand", "conditions": "1 µM", "endpoint": "remaining binding", "result": "0.4%"}
{"Compound": "C=CC(=O)N1CCC[C@@H](n2nc(-c3ccc(Oc4ccccc4)cc3)c3c(N)ncnc32)C1", "target": "BRAF", "test": "enzyme activity, inhibitor", "conditions": "1 µM", "endpoint": "inhibition", "result": "51%"}
{"Compound": "CCCCC(=O)Nc1ccc(-c2ccc3ncn(CCC)c(=O)c3c2)cn1", "target": "BRAF V600E", "test": "binding, competition with immobilised ligand", "conditions": "0.5 µM", "endpoint": "remaining binding", "result": "95%"}
{"Compound": "CC#CC(=O)N1CCC[C@H]1c1nc(-c2ccc(C(=O)Nc3ccccn3)cc2)c2c(N)nccn12", "target": "BRAF V600E", "test": "enzyme activity, inhibitor", "conditions": "1 µM", "endpoint": "inhibition", "result": "44%"}
{"Compound": "Cc1cc(O)c(-c2ccc([C@@H](C)CN(C)C)cc2)c2c1[nH]c(=O)c1sccc12", "target": "BRAF V600E", "test": "cell-free assay, inhibitor", "conditions": "0.1 µM, lysate", "endpoint": "inhibition", "result": "-5.15%"}
{"Compound": "CO[C@@H]1[C@H](N(C)C(=O)c2ccccc2)C[C@H]2O[C@]1(C)n1c3ccccc3c3c4c(c5c6ccccc6n2c5c31)C(=O)NC4", "target": "BRAF", "test": "enzyme activity, inhibitor", "conditions": "1 µM", "endpoint": "inhibition", "result": "6%"}
{"Compound": "COc1ccc2[nH]c3c4[nH]c5ccc(OC)cc5c4c4c(c3c2c1)C(=O)NC4=O", "target": "BRAF", "test": "binding, competition with immobilised ligand", "conditions": "1 µM", "endpoint": "remaining binding", "result": "86%"}
